Laboratory results taken from ChEMBL document CHEMBL3774303, “Discovery of novel pyrrolo[2,3-b]pyridine derivatives bearing 1,2,3-triazole moiety as c-Met kinase inhibitors” (Bioorg Med Chem Lett, 2016).

What was measured:
[1] = system: HT-29; test: Cytotoxicity against human HT-29 cells assessed as reduction in cell growth after 72 hrs by MTT assay; conditions: HT-29, 72 h
[2] = system: A549; test: Cytotoxicity against human A549 cells assessed as reduction in cell growth after 72 hrs by MTT assay; conditions: A549, 72 h
[3] = system: MCF7; test: Cytotoxicity against human MCF7 cells assessed as reduction in cell growth after 72 hrs by MTT assay; assay type: functional, cell-based; conditions: MCF7, 72 h
Summary of the method: (§1)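 Cells grown in MEM with 10% FBS were seeded at about 4 × 10³ cells/well and held 24 h at 37 °C in 5% CO₂. Compounds were then added and cells cultured 72 h. IC50 is the average of triplicate determinations.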

[4] = Cytotoxicity against human PC3 cells assessed as reduction in cell growth after 72 hrs by MTT assay; assay type: functional, cell-based; conditions: PC-3, 72 h; summary of the method: as §1
[5] = target: Vascular endothelial growth factor receptor 2 (Homo sapiens, UniProt P35968); test: Inhibition of KDR (unknown origin) using poly (Glu, Tyr) 4:1 as substrate after 30 mins by HTRF assay
Sequence of Vascular endothelial growth factor receptor 2 (P35968 whole entry): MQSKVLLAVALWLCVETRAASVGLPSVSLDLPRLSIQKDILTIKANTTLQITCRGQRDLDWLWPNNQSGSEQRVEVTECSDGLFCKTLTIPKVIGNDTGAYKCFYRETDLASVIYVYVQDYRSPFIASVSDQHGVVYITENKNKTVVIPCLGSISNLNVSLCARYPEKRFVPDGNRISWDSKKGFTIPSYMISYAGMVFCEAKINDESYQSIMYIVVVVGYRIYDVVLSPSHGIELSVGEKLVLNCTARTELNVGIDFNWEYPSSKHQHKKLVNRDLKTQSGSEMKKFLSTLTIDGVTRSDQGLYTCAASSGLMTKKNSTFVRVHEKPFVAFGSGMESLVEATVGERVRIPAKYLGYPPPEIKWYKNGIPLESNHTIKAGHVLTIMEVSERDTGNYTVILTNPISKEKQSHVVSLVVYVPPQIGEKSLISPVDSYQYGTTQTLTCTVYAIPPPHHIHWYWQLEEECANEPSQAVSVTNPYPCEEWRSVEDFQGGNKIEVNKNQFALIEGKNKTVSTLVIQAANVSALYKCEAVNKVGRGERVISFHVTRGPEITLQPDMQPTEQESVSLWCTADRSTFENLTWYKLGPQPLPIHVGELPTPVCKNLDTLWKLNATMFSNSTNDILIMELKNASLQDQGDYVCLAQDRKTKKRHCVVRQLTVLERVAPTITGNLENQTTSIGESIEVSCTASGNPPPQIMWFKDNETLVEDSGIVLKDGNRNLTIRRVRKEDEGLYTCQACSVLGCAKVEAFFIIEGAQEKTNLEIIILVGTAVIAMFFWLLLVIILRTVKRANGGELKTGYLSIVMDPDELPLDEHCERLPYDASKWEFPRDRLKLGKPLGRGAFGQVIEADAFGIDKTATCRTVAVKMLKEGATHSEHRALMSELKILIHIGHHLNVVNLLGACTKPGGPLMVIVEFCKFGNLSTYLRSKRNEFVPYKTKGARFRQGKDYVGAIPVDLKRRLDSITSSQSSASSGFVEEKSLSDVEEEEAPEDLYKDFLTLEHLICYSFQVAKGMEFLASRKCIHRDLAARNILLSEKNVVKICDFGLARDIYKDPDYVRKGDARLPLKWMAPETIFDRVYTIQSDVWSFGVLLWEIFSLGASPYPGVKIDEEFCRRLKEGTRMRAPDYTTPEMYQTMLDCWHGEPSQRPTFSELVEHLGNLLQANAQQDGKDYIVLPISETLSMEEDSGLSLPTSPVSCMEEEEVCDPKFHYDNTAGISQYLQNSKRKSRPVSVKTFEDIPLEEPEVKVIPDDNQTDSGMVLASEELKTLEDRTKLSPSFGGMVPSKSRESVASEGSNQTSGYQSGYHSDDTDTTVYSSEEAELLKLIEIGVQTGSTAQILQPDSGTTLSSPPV
Summary of the method: (§2)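 HTRF tyrosine-kinase assay with purified enzyme on preloaded poly(Glu,Tyr) 4:1 substrate (20 μg/mL). ATP was added from a 10 mM solution in HEPES buffer (50 mM, pH 7.0, with Mg²⁺, Mn²⁺, DTT, 0.1% NaN₃), and compounds in 1% DMSO.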

[6] = target: Platelet-derived growth factor receptor beta (Homo sapiens, UniProt P09619); test: Inhibition of PDGFRbeta (unknown origin) using poly (Glu, Tyr) 4:1 as substrate after 30 mins by HTRF assay; summary of the method: as §2
Sequence of Platelet-derived growth factor receptor beta (P09619 whole entry): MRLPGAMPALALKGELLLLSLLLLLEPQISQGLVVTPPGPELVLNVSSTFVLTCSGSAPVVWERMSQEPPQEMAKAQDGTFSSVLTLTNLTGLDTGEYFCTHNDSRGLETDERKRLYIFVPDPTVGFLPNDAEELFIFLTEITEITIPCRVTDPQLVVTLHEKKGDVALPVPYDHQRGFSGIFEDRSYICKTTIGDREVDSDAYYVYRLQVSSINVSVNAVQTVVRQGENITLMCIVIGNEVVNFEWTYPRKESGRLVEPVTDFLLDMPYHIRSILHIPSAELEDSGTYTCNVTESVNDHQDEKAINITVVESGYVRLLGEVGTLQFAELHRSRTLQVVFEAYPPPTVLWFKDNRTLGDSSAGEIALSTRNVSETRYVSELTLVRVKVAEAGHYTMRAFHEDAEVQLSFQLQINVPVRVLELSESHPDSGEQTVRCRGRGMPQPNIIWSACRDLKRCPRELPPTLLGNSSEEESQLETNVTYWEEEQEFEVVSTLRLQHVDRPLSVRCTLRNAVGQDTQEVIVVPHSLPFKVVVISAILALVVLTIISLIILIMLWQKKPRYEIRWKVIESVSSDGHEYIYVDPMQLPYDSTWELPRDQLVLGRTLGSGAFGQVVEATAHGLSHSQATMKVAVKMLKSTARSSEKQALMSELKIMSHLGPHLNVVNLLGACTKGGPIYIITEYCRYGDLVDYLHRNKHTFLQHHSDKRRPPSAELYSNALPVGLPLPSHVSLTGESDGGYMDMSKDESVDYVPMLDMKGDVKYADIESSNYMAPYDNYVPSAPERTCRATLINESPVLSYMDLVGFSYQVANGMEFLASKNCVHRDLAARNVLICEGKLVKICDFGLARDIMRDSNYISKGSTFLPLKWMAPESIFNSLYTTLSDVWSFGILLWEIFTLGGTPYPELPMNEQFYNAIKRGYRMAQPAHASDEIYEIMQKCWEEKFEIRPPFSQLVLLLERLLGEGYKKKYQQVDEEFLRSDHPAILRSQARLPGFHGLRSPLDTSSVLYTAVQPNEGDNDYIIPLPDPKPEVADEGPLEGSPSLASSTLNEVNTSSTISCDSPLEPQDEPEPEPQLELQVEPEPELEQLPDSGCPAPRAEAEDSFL

[7] = target: T1, Receptor-type tyrosine-protein kinase FLT3 (Homo sapiens, UniProt P36888); test: Inhibition of FLT3 (unknown origin) using poly (Glu, Tyr) 4:1 as substrate after 30 mins by HTRF assay; summary of the method: as §2
T1 sequence (P36888 whole entry): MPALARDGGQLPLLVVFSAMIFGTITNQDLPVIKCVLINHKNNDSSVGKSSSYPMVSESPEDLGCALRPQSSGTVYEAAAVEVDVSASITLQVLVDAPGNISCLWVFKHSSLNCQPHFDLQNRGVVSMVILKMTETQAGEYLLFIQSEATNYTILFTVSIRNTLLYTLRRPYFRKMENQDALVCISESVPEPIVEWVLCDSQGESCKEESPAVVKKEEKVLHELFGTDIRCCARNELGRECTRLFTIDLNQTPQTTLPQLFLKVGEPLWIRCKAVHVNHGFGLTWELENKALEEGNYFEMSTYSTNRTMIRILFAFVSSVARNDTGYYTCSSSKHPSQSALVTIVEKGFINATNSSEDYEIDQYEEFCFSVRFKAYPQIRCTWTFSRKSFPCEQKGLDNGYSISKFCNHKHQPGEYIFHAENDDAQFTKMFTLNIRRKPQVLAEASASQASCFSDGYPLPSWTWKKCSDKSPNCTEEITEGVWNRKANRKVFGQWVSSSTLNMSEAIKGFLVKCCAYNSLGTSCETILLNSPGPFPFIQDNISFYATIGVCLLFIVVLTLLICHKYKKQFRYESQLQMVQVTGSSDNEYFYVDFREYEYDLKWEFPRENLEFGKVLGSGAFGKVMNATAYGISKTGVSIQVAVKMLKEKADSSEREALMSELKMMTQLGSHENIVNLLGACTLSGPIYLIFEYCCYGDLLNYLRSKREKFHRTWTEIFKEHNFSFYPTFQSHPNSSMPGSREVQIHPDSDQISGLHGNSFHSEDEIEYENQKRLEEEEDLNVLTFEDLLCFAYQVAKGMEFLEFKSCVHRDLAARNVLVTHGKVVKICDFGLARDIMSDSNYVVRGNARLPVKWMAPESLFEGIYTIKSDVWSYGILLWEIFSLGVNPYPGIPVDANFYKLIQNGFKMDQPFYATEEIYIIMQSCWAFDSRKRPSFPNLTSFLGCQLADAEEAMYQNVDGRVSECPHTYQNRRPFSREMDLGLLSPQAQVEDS

[8] = target: Mast/stem cell growth factor receptor Kit (Homo sapiens, UniProt P10721); test: Inhibition of cKit (unknown origin) using poly (Glu, Tyr) 4:1 as substrate after 30 mins by HTRF assay; summary of the method: as §2
Sequence of Mast/stem cell growth factor receptor Kit (P10721 whole entry): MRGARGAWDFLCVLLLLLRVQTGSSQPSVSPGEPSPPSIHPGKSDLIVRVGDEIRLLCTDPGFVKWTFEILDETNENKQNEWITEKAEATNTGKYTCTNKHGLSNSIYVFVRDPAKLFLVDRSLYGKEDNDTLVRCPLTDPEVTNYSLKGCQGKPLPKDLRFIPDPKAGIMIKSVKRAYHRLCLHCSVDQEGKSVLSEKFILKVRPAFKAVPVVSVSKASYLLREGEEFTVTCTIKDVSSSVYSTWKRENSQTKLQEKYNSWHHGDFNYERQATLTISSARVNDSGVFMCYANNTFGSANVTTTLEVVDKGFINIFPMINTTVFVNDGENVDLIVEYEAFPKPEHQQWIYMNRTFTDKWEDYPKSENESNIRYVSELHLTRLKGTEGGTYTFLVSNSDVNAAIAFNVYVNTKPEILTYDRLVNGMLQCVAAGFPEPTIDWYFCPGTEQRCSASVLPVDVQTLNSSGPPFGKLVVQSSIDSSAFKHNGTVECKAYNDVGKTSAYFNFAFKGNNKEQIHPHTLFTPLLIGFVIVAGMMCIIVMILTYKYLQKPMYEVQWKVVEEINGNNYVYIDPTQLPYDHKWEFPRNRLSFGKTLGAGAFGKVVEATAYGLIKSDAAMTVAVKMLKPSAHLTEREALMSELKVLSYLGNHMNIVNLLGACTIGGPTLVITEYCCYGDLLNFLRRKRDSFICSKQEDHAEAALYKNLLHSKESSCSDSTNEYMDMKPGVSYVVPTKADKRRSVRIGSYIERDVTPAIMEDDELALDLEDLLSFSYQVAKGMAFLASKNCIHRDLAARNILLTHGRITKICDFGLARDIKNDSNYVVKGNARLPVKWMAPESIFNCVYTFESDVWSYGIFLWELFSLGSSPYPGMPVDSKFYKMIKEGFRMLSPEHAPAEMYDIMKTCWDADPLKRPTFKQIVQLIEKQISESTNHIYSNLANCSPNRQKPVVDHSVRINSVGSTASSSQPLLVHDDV

[9] = target: Hepatocyte growth factor receptor (Homo sapiens, UniProt P08581); test: Inhibition of cMet (unknown origin) using poly (Glu, Tyr) 4:1 as substrate after 30 mins by HTRF assay
Sequence of Hepatocyte growth factor receptor (P08581 whole entry): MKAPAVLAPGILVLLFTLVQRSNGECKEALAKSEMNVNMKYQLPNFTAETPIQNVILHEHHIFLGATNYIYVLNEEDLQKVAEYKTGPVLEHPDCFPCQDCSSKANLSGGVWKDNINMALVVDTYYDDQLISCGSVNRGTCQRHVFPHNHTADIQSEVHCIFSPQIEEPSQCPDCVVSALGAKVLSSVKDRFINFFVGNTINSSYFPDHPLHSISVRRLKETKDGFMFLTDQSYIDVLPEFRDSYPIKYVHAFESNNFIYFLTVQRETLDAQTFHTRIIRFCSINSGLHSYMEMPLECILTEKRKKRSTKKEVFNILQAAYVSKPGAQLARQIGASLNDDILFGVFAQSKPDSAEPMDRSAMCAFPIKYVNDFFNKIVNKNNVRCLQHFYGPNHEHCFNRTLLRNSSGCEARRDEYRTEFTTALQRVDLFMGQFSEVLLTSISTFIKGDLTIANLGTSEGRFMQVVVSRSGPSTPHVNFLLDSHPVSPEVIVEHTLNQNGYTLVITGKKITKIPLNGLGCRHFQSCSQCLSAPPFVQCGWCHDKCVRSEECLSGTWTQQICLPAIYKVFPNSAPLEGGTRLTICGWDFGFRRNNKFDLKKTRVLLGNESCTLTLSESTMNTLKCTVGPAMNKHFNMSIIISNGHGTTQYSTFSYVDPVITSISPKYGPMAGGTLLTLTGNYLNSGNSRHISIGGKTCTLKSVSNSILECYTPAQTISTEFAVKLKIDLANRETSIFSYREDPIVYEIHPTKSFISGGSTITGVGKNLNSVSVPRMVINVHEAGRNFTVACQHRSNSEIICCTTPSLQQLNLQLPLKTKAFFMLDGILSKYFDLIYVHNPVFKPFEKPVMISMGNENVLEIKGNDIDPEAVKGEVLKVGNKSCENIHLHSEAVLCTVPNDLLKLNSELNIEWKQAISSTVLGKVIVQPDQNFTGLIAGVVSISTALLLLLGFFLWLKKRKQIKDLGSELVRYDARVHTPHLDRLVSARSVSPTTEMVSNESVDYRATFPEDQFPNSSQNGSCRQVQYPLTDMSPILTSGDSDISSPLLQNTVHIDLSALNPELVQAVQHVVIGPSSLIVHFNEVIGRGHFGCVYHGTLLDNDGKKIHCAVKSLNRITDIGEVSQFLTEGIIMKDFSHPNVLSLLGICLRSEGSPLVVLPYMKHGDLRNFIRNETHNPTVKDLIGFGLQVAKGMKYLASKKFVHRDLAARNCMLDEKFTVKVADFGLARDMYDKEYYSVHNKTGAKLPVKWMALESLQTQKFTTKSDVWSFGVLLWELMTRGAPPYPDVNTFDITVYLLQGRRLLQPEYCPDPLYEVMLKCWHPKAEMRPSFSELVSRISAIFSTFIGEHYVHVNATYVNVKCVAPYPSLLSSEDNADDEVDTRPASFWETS

IC50 [5] | IC50 [6] | IC50 [7] | IC50 [8] | IC50 [9] | SMILES | IC50 [1] | IC50 [2] | IC50 [3] | IC50 [4]
– | – | – | – | – | O=C(Nc1ccc(Oc2ccnc3[nH]ccc23)c(F)c1)c1nnn(-c2ccc(Cl)c(C(F)(F)F)c2)c1C(F)(F)F | 1050 nM | 1290 nM | – | –
– | – | – | – | – | O=C(Nc1ccc(Oc2ccnc3[nH]ccc23)c(F)c1)c1nnn(-c2ccc(F)c(F)c2)c1C(F)(F)F | 320 nM | 350 nM | 590 nM | 2480 nM
– | – | – | – | – | Cc1c(C(=O)Nc2ccc(Oc3ccnc4[nH]ccc34)c(F)c2)nnn1-c1ccc(Cl)c(C(F)(F)F)c1 | 1120 nM | 2370 nM | – | –
– | – | – | – | – | Cc1c(C(=O)Nc2ccc(Oc3ccnc4[nH]ccc34)cc2)nnn1-c1ccccc1F | 360 nM | 320 nM | 280 nM | 3450 nM
– | – | – | – | – | O=C(Nc1ccc(Oc2ccnc3[nH]ccc23)cc1)c1nnn(-c2ccccc2)c1C(F)(F)F | 190 nM | 290 nM | 260 nM | 3570 nM
– | – | – | – | – | COc1ccc(-n2nnc(C(=O)Nc3ccc(Oc4ccnc5[nH]ccc45)cc3)c2C(F)(F)F)cc1 | 290 nM | 460 nM | 580 nM | 4850 nM
– | – | – | – | – | O=C(Nc1ccc(Oc2ccnc3[nH]ccc23)c(F)c1)c1nnn(-c2ccccc2)c1C(F)(F)F | 91 nM | 220 nM | 1150 nM | 2320 nM
– | – | – | – | – | Cc1c(C(=O)Nc2ccc(Oc3ccnc4[nH]ccc34)cc2)nnn1-c1ccc(F)c(F)c1 | 1070 nM | 2260 nM | – | –
– | – | – | – | – | Cc1c(C(=O)Nc2ccc(Oc3ccnc4[nH]ccc34)cc2)nnn1-c1ccc(F)c(Cl)c1 | 2180 nM | 980 nM | 6310 nM | 12600 nM
– | – | – | – | – | O=C(Nc1ccc(Oc2ccnc3[nH]ccc23)c(F)c1)c1nnn(-c2ccc(F)c(Cl)c2)c1C(F)(F)F | 630 nM | 820 nM | – | –
– | – | – | – | – | O=C(Nc1ccc(Oc2ccnc3[nH]ccc23)c(F)c1)c1nnn(-c2ccccc2F)c1C(F)(F)F | 73 nM | 190 nM | 280 nM | 2130 nM
– | – | – | – | – | Cc1c(C(=O)Nc2ccc(Oc3ccnc4[nH]ccc34)cc2)nnn1-c1ccc(F)cc1 | 180 nM | 220 nM | 390 nM | 3450 nM
86.2 nM | 4.57 nM | 2.06 nM | 325 nM | 1.68 nM | O=C(Nc1ccc(Oc2ccnc3[nH]ccc23)c(F)c1)c1nnn(-c2ccc(F)cc2)c1C(F)(F)F | 29 nM | 82 nM | 110 nM | 1520 nM
– | – | – | – | – | COc1ccc(-n2nnc(C(=O)Nc3ccc(Oc4ccnc5[nH]ccc45)cc3)c2C)cc1 | 1160 nM | 2420 nM | – | –
– | – | – | – | – | Cc1c(C(=O)Nc2ccc(Oc3ccnc4[nH]ccc34)c(F)c2)nnn1-c1ccc(F)cc1 | 120 nM | 150 nM | 170 nM | 4350 nM
– | – | – | – | – | O=C(Nc1ccc(Oc2ccnc3[nH]ccc23)cc1)c1nnn(-c2ccccc2F)c1C(F)(F)F | 120 nM | 210 nM | 290 nM | 3690 nM
– | – | – | – | – | Cc1c(C(=O)Nc2ccc(Oc3ccnc4[nH]ccc34)cc2)nnn1-c1ccccc1 | 350 nM | 420 nM | 320 nM | 7260 nM
– | – | – | – | – | Cc1c(C(=O)Nc2ccc(Oc3ccnc4[nH]ccc34)cc2)nnn1-c1ccc(Cl)c(C(F)(F)F)c1 | 3290 nM | 2830 nM | 8410 nM | 10900 nM
– | – | – | – | – | O=C(Nc1ccc(Oc2ccnc3[nH]ccc23)cc1)c1nnn(-c2ccc(Cl)c(C(F)(F)F)c2)c1C(F)(F)F | 1530 nM | 2340 nM | – | –
– | – | – | – | – | O=C(Nc1ccc(Oc2ccnc3[nH]ccc23)cc1)c1nnn(-c2ccc(F)c(Cl)c2)c1C(F)(F)F | 1020 nM | 1120 nM | – | –
– | – | – | – | – | Cc1c(C(=O)Nc2ccc(Oc3ccnc4[nH]ccc34)c(F)c2)nnn1-c1ccccc1F | 180 nM | 390 nM | 420 nM | 3240 nM
– | – | – | – | – | Cc1c(C(=O)Nc2ccc(Oc3ccnc4[nH]ccc34)c(F)c2)nnn1-c1ccc(F)c(Cl)c1 | 1060 nM | 730 nM | – | –
– | – | – | – | – | Cc1c(C(=O)Nc2ccc(Oc3ccnc4[nH]ccc34)c(F)c2)nnn1-c1ccc(F)c(F)c1 | 610 nM | 570 nM | 820 nM | 6540 nM
– | – | – | – | – | O=C(Nc1ccc(Oc2ccnc3[nH]ccc23)cc1)c1nnn(-c2ccc(F)cc2)c1C(F)(F)F | 93 nM | 180 nM | 210 nM | 2830 nM
– | – | – | – | – | COc1ccc(-n2nnc(C(=O)Nc3ccc(Oc4ccnc5[nH]ccc45)c(F)c3)c2C(F)(F)F)cc1 | 290 nM | 360 nM | 510 nM | 1850 nM
– | – | – | – | – | O=C(Nc1ccc(Oc2ccnc3[nH]ccc23)cc1)c1nnn(-c2ccc(F)c(F)c2)c1C(F)(F)F | 520 nM | 790 nM | 690 nM | 7310 nM
– | – | – | – | – | COc1ccc(-n2nnc(C(=O)Nc3ccc(Oc4ccnc5[nH]ccc45)c(F)c3)c2C)cc1 | 590 nM | 710 nM | – | –
– | – | – | – | – | Cc1c(C(=O)Nc2ccc(Oc3ccnc4[nH]ccc34)c(F)c2)nnn1-c1ccccc1 | 290 nM | 360 nM | 350 nM | 2340 nM
